Assay results reported in ChEMBL document CHEMBL1154610, “Discovery and preclinical evaluation of [4-[[1-(3-fluorophenyl)methyl]-1H-indazol-5-ylamino]-5-methylpyrrolo[2,1-f][1,2,4]triazin-6-yl]carbamic acid, (3S)-3-morpholinylmethyl ester (BMS-599626), a selective and orally efficacious inhibitor of human epidermal growth factor receptor 1 and 2 kinases” (J Med Chem, 2009).
pIC50: −log10 of the molar value.

Assays:
[1] = Half life in rat plasma at 10 mg/kg, po; assay type: ADME, organism-based; parameters: dose 10 mg/kg, route oral
[2] = Mean residence time in cynomolgus monkey at 5 mg/kg, iv; assay type: ADME, organism-based, Macaca fascicularis; parameters: dose 5 mg/kg, route intravenous; conditions: in vivo
[3] = target: Receptor tyrosine-protein kinase erbB-4 (Homo sapiens, UniProt Q15303); assay: Inhibition of human recombinant HER4 expressed in Sf9 cells by liquid scintillation counting
[4] = Tmax in rat at 10 mg/kg, po; assay type: ADME, organism-based; parameters: dose 10 mg/kg, route oral; conditions: in vivo
Method in brief: (§1)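 Rat PK, average of three animals. Solution formulation in PEG400/Tween80/water (50:0.1:50), given orally at 10 mg/kg or iv at 2.5 mg/kg. Tmax comes from oral dosing; Vss comes from iv dosing.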

[5] = Oral bioavailability in dog at 25 mg/kg; assay type: ADME, organism-based, Canis lupus familiaris; conditions: in vivo
[6] = Oral bioavailability in rat at 10 mg/kg; assay type: ADME, organism-based; conditions: in vivo
[7] = AUC (0 to 24 hrs) in cynomolgus monkey at 5 mg/kg, po; assay type: ADME, organism-based, Macaca fascicularis; parameters: time < 24 hr, dose 5 mg/kg, route oral; conditions: plasma
Method in brief: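 Monkeys were dosed orally at 5 mg/kg as a solution in PEG400/Tween80/water (50:0.1:50).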

[8] = target: T1, Cytochrome P450 1A2 (Homo sapiens, UniProt P05177); assay: Inhibition of human CYP1A2; assay type: ADME
T1 sequence (P05177 whole entry): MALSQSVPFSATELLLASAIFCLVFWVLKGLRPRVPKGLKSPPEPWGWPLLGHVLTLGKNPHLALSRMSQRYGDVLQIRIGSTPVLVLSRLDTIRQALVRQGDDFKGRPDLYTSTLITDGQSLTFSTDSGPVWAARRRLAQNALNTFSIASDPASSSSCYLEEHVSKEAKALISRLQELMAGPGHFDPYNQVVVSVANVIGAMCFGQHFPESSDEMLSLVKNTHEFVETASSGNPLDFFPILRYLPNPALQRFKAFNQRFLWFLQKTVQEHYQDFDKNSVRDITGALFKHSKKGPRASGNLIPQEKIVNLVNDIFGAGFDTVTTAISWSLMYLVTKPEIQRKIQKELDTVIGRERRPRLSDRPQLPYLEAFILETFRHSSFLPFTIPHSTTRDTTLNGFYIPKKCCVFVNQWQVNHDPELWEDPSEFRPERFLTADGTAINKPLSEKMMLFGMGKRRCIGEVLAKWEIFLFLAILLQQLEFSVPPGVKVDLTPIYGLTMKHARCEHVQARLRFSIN

[9] = target: T2, Epidermal growth factor receptor and ErbB2 (HER1 and HER2) (Homo sapiens) (UniProt P04626+P00533); assay: Inhibition of HER1/HER2-mediated MAPK phosphorylation in human GEO cells by Western blot; assay type: cell-based
[10] = Cmax in dog at 25 mg/kg, po; assay type: ADME, organism-based, Canis lupus familiaris; parameters: dose 25 mg/kg, route oral; conditions: in vivo
[11] = Half life in mouse plasma at 120 mg/kg, po; assay type: ADME, organism-based; parameters: dose 120 mg/kg, route oral
[12] = test system: L2987; assay: Antitumor activity against human L2987 cells xenografted in athymic mouse at 180 mg/kg, po qd for 14 days; assay type: functional; conditions: L2987, 336 h, read-out: TGI
Method in brief: (§2)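 Xenograft-bearing mice dosed orally once daily in propylene glycol/Tween80/water (40:10:50). TGI taken as percent tumor growth inhibition during treatment; significance from mean tumor weight at end of treatment; body weight loss and morbidity monitored.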

[13] = Antitumor activity against human KPL4 cells xenografted in athymic mouse at 180 mg/kg, po qd for 21 days; assay type: functional; conditions: KPL4, 504 h, read-out: TGI; method in brief: as §2
[14] = Antitumor activity against human GEO cells xenografted in athymic mouse at 180 mg/kg, po qd for 14 days; assay type: functional; conditions: 336 h, read-out: TGI; method in brief: as §2
[15] = Tmax in dog at 25 mg/kg, po; assay type: ADME, organism-based, Canis lupus familiaris; parameters: dose 25 mg/kg, route oral; conditions: in vivo
Method in brief: (§3)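 Dog PK, average of two animals. Compound dosed as a PEG400/Tween80/water (50:0.1:50) solution, orally at 25 mg/kg and iv at 1.5 mg/kg. Oral data give Tmax; iv data give Vss.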

[16] = Antitumor activity against human KPL4 cells xenografted in athymic mouse at 60 mg/kg, po qd for 21 days; assay type: functional; conditions: KPL4, 504 h, read-out: TGI; method in brief: as §2
[17] = target: T2, Epidermal growth factor receptor and ErbB2 (HER1 and HER2) (Homo sapiens); assay: Inhibition of HER1/HER2-mediated AKT phosphorylation in human GEO cells by Western blot; assay type: cell-based
[18] = Tmax in mouse at 120 mg/kg, po; assay type: ADME, organism-based; parameters: dose 120 mg/kg, route oral; conditions: in vivo
Method in brief: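 Mouse PK, average of three animals. Solution formulation in PG/Tween80/water (40:10:50), given orally at 120 mg/kg or iv at 25 mg/kg. Tmax taken from the oral arm; Vss taken from the iv arm.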

[19] = Half life in cynomolgus monkey plasma at 5 mg/kg, po; assay type: ADME, organism-based, Macaca fascicularis; parameters: dose 5 mg/kg, route oral
[20] = Mean residence time in mouse at 25 mg/kg, iv; assay type: ADME, organism-based; parameters: dose 25 mg/kg, route intravenous; conditions: in vivo
[21] = test system: Mus musculus; assay: Plasma concentration in BALB/c mouse at 50 mg/kg, po; assay type: ADME, organism-based; parameters: dose 50 mg/kg, route oral; conditions: in vivo
Method in brief: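 Compound given orally at 50 mg/kg as a solution in PEG400/Tween80/water (40:10:50) to three Balb/C mice. Plasma sampled over 4 h after dosing; AUC(0-4h), Cmax and 4 h concentration reported.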

[22] = test system: NCI-N87; assay: Antitumor activity against human NCI-N87 cells xenografted in athymic mouse at 120 mg/kg, po qd for 21 days; assay type: functional; conditions: NCI-N87, 504 h, read-out: TGI; method in brief: as §2
[23] = Volume of distribution at steady state in dog at 1.5 mg/kg, iv; assay type: ADME, organism-based, Canis lupus familiaris; parameters: dose 1.5 mg/kg, route intravenous; conditions: in vivo, read-out: Vdss; method in brief: as §3
[24] = Antiproliferative activity against mouse SAL2 cells after 72 hrs by MTT assay; assay type: functional, cell-based; conditions: SAL2, 72 h
[25] = test system: L2987; assay: Antitumor activity against human L2987 cells xenografted in athymic mouse at 30 mg/kg, po qd for 14 days; assay type: functional; conditions: L2987, 336 h, read-out: TGI; method in brief: as §2
[26] = target: T2, Epidermal growth factor receptor and ErbB2 (HER1 and HER2) (Homo sapiens); assay: Inhibition of HER1/HER2 phosphorylation in human N87 cells by Western blot; assay type: cell-based; conditions: NCI-N87
[27] = Clearance in dog at 1.5 mg/kg, iv; assay type: ADME, organism-based, Canis lupus familiaris; parameters: dose 1.5 mg/kg, route intravenous; conditions: in vivo
[28] = species: Mus musculus; assay: Toxicity in athymic mouse bearing human tumor cells assessed as mortality; assay type: organism-based
Method in brief: (§4)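 Mice carried human tumor xenografts (L2987, GEO, KPL4, N87) and were dosed orally once daily in propylene glycol/Tween80/water (40:10:50), with a q.d. × 21 schedule given. The L2987 dose levels included 30, 60 and 180 mg/kg. Toxicity was monitored during treatment as significant weight loss or morbidity.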

[29] = species: Mus musculus; assay: Toxicity in athymic mouse bearing human tumor cells assessed as weight loss; assay type: organism-based; method in brief: as §4
[30] = Protein binding in dog plasma at 10 uM by equilibrium dialysis; assay type: ADME, cell-free, Canis lupus familiaris; conditions: read-out: PPB (converted)
[31] = Clearance in rat at 2.5 mg/kg, iv; assay type: ADME, organism-based; parameters: dose 2.5 mg/kg, route intravenous; conditions: in vivo
[32] = Mean residence time in rat at 2.5 mg/kg, iv; assay type: ADME, organism-based; parameters: dose 2.5 mg/kg, route intravenous; conditions: in vivo
[33] = AUC (0 to 4 hrs) in BALB/c mouse at 50 mg/kg, po; assay type: ADME, organism-based; parameters: time < 4 hr, dose 50 mg/kg, route oral; conditions: plasma
[34] = test system: NCI-N87; assay: Antiproliferative activity against human NCI-N87 cells after 72 hrs by MTT assay; assay type: functional, cell-based; conditions: NCI-N87, 72 h
[35] = target: Receptor tyrosine-protein kinase erbB-2 (Homo sapiens, UniProt P04626); assay: Inhibition of human recombinant HER2 expressed in Sf9 cells by liquid scintillation counting
[36] = Volume of distribution at steady state in rat at 2.5 mg/kg, iv; assay type: ADME, organism-based; parameters: dose 2.5 mg/kg, route intravenous; conditions: in vivo, read-out: Vdss; method in brief: as §1

Receptor tyrosine-protein kinase erbB-2, sequence (P04626 whole entry): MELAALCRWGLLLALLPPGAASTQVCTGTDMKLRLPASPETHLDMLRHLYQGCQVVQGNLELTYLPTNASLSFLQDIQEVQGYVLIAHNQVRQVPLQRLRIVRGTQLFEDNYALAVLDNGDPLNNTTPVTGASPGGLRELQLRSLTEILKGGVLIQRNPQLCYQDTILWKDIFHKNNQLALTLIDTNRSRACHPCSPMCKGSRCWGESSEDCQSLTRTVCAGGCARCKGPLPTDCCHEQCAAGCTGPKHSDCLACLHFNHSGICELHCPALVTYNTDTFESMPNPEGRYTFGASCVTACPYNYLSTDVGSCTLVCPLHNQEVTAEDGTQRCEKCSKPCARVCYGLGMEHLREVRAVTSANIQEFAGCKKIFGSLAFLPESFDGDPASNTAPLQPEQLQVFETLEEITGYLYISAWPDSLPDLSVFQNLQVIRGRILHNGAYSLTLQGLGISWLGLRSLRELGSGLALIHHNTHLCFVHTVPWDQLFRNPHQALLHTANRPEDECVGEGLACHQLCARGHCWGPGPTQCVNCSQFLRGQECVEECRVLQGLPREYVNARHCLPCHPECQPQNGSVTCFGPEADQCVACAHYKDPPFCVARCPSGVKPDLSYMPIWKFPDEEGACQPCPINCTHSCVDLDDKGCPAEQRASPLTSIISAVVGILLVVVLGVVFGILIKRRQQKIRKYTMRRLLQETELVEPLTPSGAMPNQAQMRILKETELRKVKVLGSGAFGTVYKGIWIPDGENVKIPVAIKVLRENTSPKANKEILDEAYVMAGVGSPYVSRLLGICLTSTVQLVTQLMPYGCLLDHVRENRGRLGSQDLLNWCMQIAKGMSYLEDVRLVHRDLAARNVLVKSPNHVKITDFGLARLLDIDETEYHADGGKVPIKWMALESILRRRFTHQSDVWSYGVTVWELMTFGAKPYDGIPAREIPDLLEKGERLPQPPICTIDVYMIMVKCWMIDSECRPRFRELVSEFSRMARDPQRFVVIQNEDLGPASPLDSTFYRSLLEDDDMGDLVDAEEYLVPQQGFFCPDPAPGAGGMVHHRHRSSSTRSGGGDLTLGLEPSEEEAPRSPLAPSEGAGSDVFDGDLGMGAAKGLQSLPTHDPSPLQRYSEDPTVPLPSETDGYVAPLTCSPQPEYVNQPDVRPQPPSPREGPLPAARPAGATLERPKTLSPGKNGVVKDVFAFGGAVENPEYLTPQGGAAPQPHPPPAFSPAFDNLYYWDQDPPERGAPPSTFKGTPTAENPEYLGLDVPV
Receptor tyrosine-protein kinase erbB-4, sequence (Q15303 whole entry): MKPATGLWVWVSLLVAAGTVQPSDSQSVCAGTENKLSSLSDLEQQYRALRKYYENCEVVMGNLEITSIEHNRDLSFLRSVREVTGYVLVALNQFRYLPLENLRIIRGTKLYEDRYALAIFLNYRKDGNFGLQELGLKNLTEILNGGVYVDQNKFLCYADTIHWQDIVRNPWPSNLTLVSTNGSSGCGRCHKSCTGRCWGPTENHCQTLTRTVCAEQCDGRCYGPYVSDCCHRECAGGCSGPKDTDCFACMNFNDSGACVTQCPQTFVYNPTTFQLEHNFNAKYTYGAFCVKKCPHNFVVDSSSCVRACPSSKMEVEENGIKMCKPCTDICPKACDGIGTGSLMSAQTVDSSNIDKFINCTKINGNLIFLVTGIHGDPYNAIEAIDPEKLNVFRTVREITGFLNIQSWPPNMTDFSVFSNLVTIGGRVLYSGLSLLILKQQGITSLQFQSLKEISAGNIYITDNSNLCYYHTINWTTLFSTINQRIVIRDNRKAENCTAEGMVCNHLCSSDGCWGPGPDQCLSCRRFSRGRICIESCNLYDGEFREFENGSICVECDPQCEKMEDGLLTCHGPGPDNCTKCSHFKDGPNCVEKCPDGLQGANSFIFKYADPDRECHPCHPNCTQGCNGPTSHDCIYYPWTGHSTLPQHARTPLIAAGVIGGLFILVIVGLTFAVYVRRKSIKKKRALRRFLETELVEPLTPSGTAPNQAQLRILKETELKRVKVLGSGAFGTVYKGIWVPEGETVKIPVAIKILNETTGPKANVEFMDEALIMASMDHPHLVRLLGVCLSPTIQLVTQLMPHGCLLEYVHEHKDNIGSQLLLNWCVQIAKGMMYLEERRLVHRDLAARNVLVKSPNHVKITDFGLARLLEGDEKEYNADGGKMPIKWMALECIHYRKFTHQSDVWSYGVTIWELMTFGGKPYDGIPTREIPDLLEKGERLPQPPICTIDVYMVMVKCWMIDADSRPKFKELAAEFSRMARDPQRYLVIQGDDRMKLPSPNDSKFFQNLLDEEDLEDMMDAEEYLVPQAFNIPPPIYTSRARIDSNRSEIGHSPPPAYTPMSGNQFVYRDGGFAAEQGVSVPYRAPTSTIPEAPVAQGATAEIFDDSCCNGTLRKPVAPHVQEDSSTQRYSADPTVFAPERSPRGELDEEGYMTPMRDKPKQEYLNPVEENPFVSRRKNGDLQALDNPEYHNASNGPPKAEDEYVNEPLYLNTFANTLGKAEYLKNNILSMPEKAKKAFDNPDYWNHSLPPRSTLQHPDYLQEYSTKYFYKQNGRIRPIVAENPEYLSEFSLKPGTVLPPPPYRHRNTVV

Question: With Cc1c(NC(=O)OC[C@@H]2COCCN2)cn2ncnc(Nc3ccc4c(cnn4Cc4cccc(F)c4)c3)c12 [AC-480] as the compound, how does the half-life [1] read?
Answer: 2.8 h

Question: What about the MRT [2] of the same compound?
Answer: 6.4 h

Question: And the pIC50 [3]?
Answer: 6.72

Question: What about the Tmax [4] of the same compound?
Answer: 0.7 h

Question: What about the bioavailability [5] of the same compound?
Answer: 49%

Question: And the bioavailability [6]?
Answer: 40%

Question: What about the AUC(0-t) at 24 h [7] of the same compound?
Answer: 3.6 µM·h

Question: And the pIC50 [8]?
Answer: < 4.40

Question: What about the inhibition [9] of the same compound?
Answer: Dose-dependent effect

Question: What about the Cmax [10] of the same compound?
Answer: 1200 nM

Question: And the half-life [11]?
Answer: 2.7 h

Question: What about the inhibition in vivo at 180 mg/kg [12] of the same compound?
Answer: 99%

Question: What about the inhibition in vivo at 180 mg/kg [13] of the same compound?
Answer: 129%

Question: What about the inhibition in vivo at 180 mg/kg [14] of the same compound?
Answer: 88%

Question: What about the Tmax [15] of the same compound?
Answer: 2.3 h

Question: What about the inhibition in vivo at 60 mg/kg [16] of the same compound?
Answer: 61%

Question: And the inhibition [17]?
Answer: Dose-dependent effect

Question: What about the Tmax [18] of the same compound?
Answer: 1 h

Question: What about the half-life [19] of the same compound?
Answer: 5.7 h

Question: What about the MRT [20] of the same compound?
Answer: 3.7 h

Question: What about the concentration [21] of the same compound?
Answer: 4100 nM

Question: And the inhibition in vivo at 120 mg/kg [22]?
Answer: 81%

Question: And the Vd [23]?
Answer: 10.1 L/kg

Question: What about the pIC50 [24] of the same compound?
Answer: 6.62

Question: What about the inhibition in vivo at 30 mg/kg [25] of the same compound?
Answer: < 50%

Question: What about the inhibition [26] of the same compound?
Answer: Dose-dependent effect

Question: And the clearance [27]?
Answer: 24.8 mL/min/kg

Question: And the Activity [28]?
Answer: Non-toxic

Question: And the Activity [29]?
Answer: Non-toxic

Question: And the fraction unbound at 10 µM [30]?
Answer: 0.029

Question: What about the clearance [31] of the same compound?
Answer: 41.6 mL/min/kg

Question: And the MRT [32]?
Answer: 2.8 h

Question: What about the AUC(0-t) at 4 h [33] of the same compound?
Answer: 13.3 µM·h

Question: What about the pIC50 [34] of the same compound?
Answer: 6.35

Question: And the pIC50 [35]?
Answer: 7.66

Question: What about the Vd [36] of the same compound?
Answer: 5.7 L/kg
